Only some compounds are listed: those with a hit (about 3.1% of all), similar ones and a draw of the others.
Calb FLC – C. albicans growth modulation with fluconazole; C. albicans CaCi-2 (fluconazole-resistant clinical isolate) + fluconazole, Alamar Blue growth, 48 h; growth inhibition, % (concentration not given with the values); hit rate 0.57% among 300,000; AID 1979;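 active = growth inhibition above about 58% in most replicates, limit read from the data, passing the limit was not always enough; inconclusive = exactly half the replicates above a set limit; inactive = most replicates below a set limit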;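 also: all wells also contain fluconazole at 8 µg/ml as a sub-toxic cotreatment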
Beta apoptosis – blocks beta cell apoptosis. INS-1E cytokine-induced death, ATP luminescence, 48 h; percent of positive-control rescue, neutral wells zero. protection from apoptosis, % (concentration not given with the values). hit rate 0.8% among 300,000;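 active = Every replicate reaches about 75%, or at least half do and their mean reaches it too, limit read from the data; inconclusive = At least half of replicates reach the limit but their mean does not; inactive = Under half of replicates reach the limit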;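 also: higher means more ATP so stronger rescue from cytokine killing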
T cruzi repl – T. cruzi replication inhibition. T. cruzi beta-gal in NIH3T3, luminescence, 90 h. inhibition, % (concentration not given with the values). hit rate 1.4% among 300,000. AID 1885;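 active = mean inhibition across valid replicates above about 55%, limit read from the data; inconclusive = mean below that limit but half or more replicates reach it; inactive = mean below it, under half of replicates reach it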;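 also: signal also drops with host cell toxicity which is not excluded here; higher percent means less beta-gal luminescence so fewer parasites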
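System – NIH/3T3 host cells with β-galactosidase reporter T. cruzi · Doses – single 50 nL compound addition per well in DMSO · Reagent – 5000 T. cruzi trypomastigotes/well · Medium – Low-serum DMEM with 2% FBS · Timing – ≥90 h infection period, 3 h prior cell attachment · Evaluation – parasite load inhibition, % · Technique – GalScreen luminescence, 60 min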
H9c2 TAG inh – triacylglycerol accumulation inhibition. hit rate 0.66% among 230,000. inhibition, % at 12.5 µM. H9c2 cells, Nile Red lipid (TAG) fluorescence; cells loaded with 200 µM oleic acid;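 active = pattern-corrected inhibition of lipid staining of at least 50% with the nuclear-stain viability signal not falling by more than 50%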
Bfl-1 A1 inh – inhibitors of the anti-apoptotic protein A1, read as caspase activation | caspase activation, % (test concentration not listed) | hit rate 0.066% among 330,000 | MEF A1-2A-BIM cells, Caspase-Glo 3/7 luminescence, 3 h; percent of clofoctol response, vehicle zero;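 active = over half of replicate activation scores above 10%, or exactly half above 10 with the replicate mean above 10; inconclusive = replicate mean below 10 yet half the replicates above 10; inactive = over half of replicates below 10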
CSC inhib – blocks cancer stem cells. cancer stem cell-like cells viability, luminescence. inhibition, % at 7.5 µM. hit rate 1.1% among 300,000. AID 2717; in the data active = inhibition above about 75%; inconclusive = no clear call, values can overlap the other calls; tested in HMLE shEcad cells
Of the large screens only hits and unclear results are named; the others gave an inactive call.

COc1ccc(-c2cn(-c3ccc(OC)cc3)c3[n+]2-c2ccccc2CC3)cc1	Beta apoptosis 132 (no result: H9c2 TAG inh)
COc1ccc(C2C(C#N)=C(C)NC3=C2C(=O)c2ccccc23)cc1 (stereo not given)	none (no result: H9c2 TAG inh)
Cc1ccccc1Nc1ncccc1C(=O)N1CCOCC1	Calb FLC 108.7 (no result: H9c2 TAG inh)
O=c1c2ccccc2oc2ccc(-c3ccc4cc[nH]c4c3)cc12	CSC inhib 89.5 (no result: Calb FLC, T cruzi repl)
C/C(CCN1CCc2nc(-c3ccccc3)c(-c3ccccc3)cc2C1)=N\O[C@@H](C)c1cc(-c2c(C)cc(C)cc2C)no1	CSC inhib 78
CC1CCN(C(=O)COC(=O)C2CCN(S(=O)(=O)c3c(Cl)cccc3Cl)CC2)CC1	none (no result: Calb FLC, Beta apoptosis, T cruzi repl, Bfl-1 A1 inh, CSC inhib)
CCN1CCN(c2nc3c(C)cccn3c(=O)c2/C=C(\C#N)C(=O)NCCOC)CC1	none (no result: H9c2 TAG inh)
Cc1ccc(NC(=O)CN2C(=O)NC3(CCCCC3)C2=O)cc1S(=O)(=O)N1CCOCC1	none (no result: Calb FLC, T cruzi repl, CSC inhib)
Fc1cccc(Cc2noc(CN3CCN(C4CCc5ccccc5C4)CC3)n2)c1 (stereo not given)	none
COc1ccccc1CNC(=O)c1cc(S(=O)(=O)N2CCOCC2)cn1C	none
CCCCCCOC(=O)C(C#N)c1nc2ccccc2nc1N1CCN(C)CC1 (stereo not given)	T cruzi repl 67.7 (no result: H9c2 TAG inh)
Cc1nn(Cc2ccccc2)c(C)c1C(=O)OCC(=O)c1cc(C)n(CC(F)(F)F)c1C	CSC inhib 78 (no result: H9c2 TAG inh)
C(=N\NCc1ccccc1)/c1ccc2ncccc2c1	none
O=C(/C=C/c1ccc2c(c1)OCO2)Nc1nncs1	none (no result: Beta apoptosis)
C=CCSc1nnc(-c2sc(-c3ccccc3)nc2C)n1C	Calb FLC inconclusive
C=CCn1c(C)c(/C=C/c2cc[n+](C)cc2)c2ccccc21	Beta apoptosis 97.4, T cruzi repl 74.5 (no result: H9c2 TAG inh)
COc1ccc(NC(=O)c2c(Nc3ccccc3)sc(C(=O)c3ccc(F)cc3)c2N)cc1	Beta apoptosis 104
Cc1ccc(-c2cn3nc(-c4ccccc4)c(-c4ccccc4)nc3n2)cc1	none
C=CCOC(=O)C(C#N)c1nc2ccccc2nc1N1CCN(Cc2ccc3c(c2)OCO3)CC1 (stereo not given)	T cruzi repl 57.2 (no result: H9c2 TAG inh)
O=C(Cn1ncc(Cl)c(Cl)c1=O)NC1CCCCC1	none (no result: Calb FLC, T cruzi repl, CSC inhib)
COCc1cc(CN2CCCC(C(=O)Nc3cccc(-n4cnnn4)c3)C2)ccc1OC (stereo not given)	T cruzi repl 69.6
COc1ccc(/C=N/OCC(=O)N2CC3(C)CC2CC(C)(C)C3)cc1 (stereo not given)	Calb FLC inconclusive, CSC inhib 110 (no result: H9c2 TAG inh)
CC(=O)Nc1ccc(C(=O)Nc2nc(-c3ccccn3)cs2)cc1	none
Cc1ccc(-c2nnc(Nc3ccc(CC(N)=O)cc3)c3ccccc23)cc1	T cruzi repl 60 (no result: Beta apoptosis, H9c2 TAG inh, CSC inhib)
O=[N+]([O-])c1nn(-c2ccc3c(c2)OCCO3)n(O)c1=NC1CCN(Cc2ccccc2)CC1	T cruzi repl 62.1 (no result: H9c2 TAG inh)
Cc1ccc(NC(=O)CCNS(=O)(=O)c2ccc3[nH]c(=O)oc3c2)c(Cl)c1	none (no result: H9c2 TAG inh)
C=CCC(C(=O)OC)(C(=O)OC)c1ccc([N+](=O)[O-])cc1[N+](=O)[O-]	T cruzi repl 58.8
C(=C\c1nc(N2CCCCCC2)c2ccccc2n1)/c1ccccc1	Beta apoptosis 109.1, CSC inhib 79.0 (no result: H9c2 TAG inh)
COc1cc(CNC(C)c2ccccc2)cc(Br)c1OCc1ccccc1 (stereo not given)	CSC inhib 111.7 (no result: H9c2 TAG inh)
O=c1[nH]c(Nc2nc3ccccc3o2)nc2c1CCCC2	T cruzi repl 60.0 (no result: H9c2 TAG inh)
CCOC(=O)c1c(NC(=O)CN2C(=O)NC3(CCCCC3C)C2=O)sc(C)c1CC (stereo not given)	T cruzi repl 66 (no result: Calb FLC)
Cc1cc(C)nc(NC(=NCc2ccc3c(c2)OCO3)NC(=O)Nc2ccccc2)n1	Calb FLC 122 (no result: H9c2 TAG inh)
O=C(Nc1ccc(Br)c2ccccc12)c1ccc2ccccc2c1O	CSC inhib 108 (no result: H9c2 TAG inh)
Nc1nc(-c2ccccc2)c(-c2ccccc2)s1	none (no result: Beta apoptosis)
N#C/C(=C(/O)c1ccc([N+](=O)[O-])s1)c1nc2ccccc2[nH]1	T cruzi repl 54.7
CC1(C)Oc2cc(N)c([N+](=O)[O-])cc2O1	none
O=C(Nc1nc(-c2ccccn2)cs1)c1ccccc1-n1cnnn1	Beta apoptosis 78, T cruzi repl 63, H9c2 TAG inh 51
Cc1ccccc1Cc1c(C)nc2c(C(=O)NCc3ccc4c(c3)OCO4)cnn2c1C	none (no result: H9c2 TAG inh)
CCCS(=O)(=O)NC(=O)C1(C)CCN1C(=O)Cc1ccc(Cl)cc1Cl (stereo not given)	none (no result: Calb FLC, Beta apoptosis, T cruzi repl, Bfl-1 A1 inh, CSC inhib)
CS(=O)(=O)NNC(=O)Cn1nnc(-c2ccc(OCc3ccccc3Cl)cc2)n1	none

Compound activity from PubChem.
